Consider one compound from paper PMC10448641 (ACS Omega, 2023).

The subject of the assay is WISH cells. Put plainly: MTT cytotoxicity assay, WISH normal cells. Format: cell-based. The settings on record: read-out: IC50 ± SD, WISH (Normal cells). The procedure, abridged:
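Cells obtained from the Egyptian National Cancer Institute and grown in RPMI-1640/DMEM with L-glutamine. Seeded at 5 × 10^4 cells/well in triplicate and treated at 0.1, 1, 10 and 100 μg/mL. Viability read by MTT on the second day with absorbance on a microplate reader. IC50 derived against control-group viability, recorded in triplicate, mean ± SD.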

As to `COc1cccc2c1C(=O)c1c(O)c3c(c(O)c1C2=O)C[C@@](O)(C(=O)CO)C[C@@H]3O[C@H]1C[C@H](N)[C@H](O)[C@H](C)O1` [Doxorubicin], the IC50 came to 56.5 ± 2.7 µM.
